{
  "source": "paper PMC3662250",
  "about": "(Synlett : accounts and rapid communications in synthetic …, 2010)",
  "target": "human ΔF508-CFTR (Homo sapiens, UniProt P13569, DEL508-508)",
  "test": "ΔF508-CFTR corrector activity assay",
  "assay_type": "cell-based",
  "details": "comparison with bithiazole 27 of earlier studies",
  "method_in_brief": "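FRT cells expressing ΔF508-CFTR, with FRT-null cells as counter-screen. Cells were PBS-washed, then incubated 20 min with forskolin (20 µM) plus genistein (50 µM). Fluorescence (ex 500, em 535 nm) was read 2 s baseline, then 12 s after adding PBS with 137 mM Cl− replaced by I−. Initial slope was extrapolated from an exponential fit of the final 11.5 s. Controls were DMSO vehicle, a bithiazole corrector and CFTRinh-172 inhibition.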",
  "data": [
    {"molecule": "Cc1cccc(Nc2ncnc3onc(-c4ccc(F)cc4)c23)c1C", "note": "[Compound 7]", "values": [
      {"measurement": "Vmax compared with s-cis locked bithiazole 27", "value": "greater Vmax value"}
    ]}
  ]
}
